Experimental findings from ChEMBL document CHEMBL4270671, “Pathway-Based Drug Repositioning for Cancers: Computational Prediction and Experimental Validation” (J Med Chem, 2018) are described below.

Active and inactive are the calls of the source. The calls are words filed in the database; no cut-off is given here.

Data set [1] deals with HET-1A. The data set is described as follows: Reduction in viability of human HET-1A cells after 6 hrs by fluorescence assay. The class given is cell-based. An outline of the steps: (§1)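 A single multiplexed triplex kit read cell viability, cytotoxicity and apoptosis, with caspase-3/7 activity as the apoptosis marker. Compounds were tested over a range of concentrations on cancer lines and normal epithelial Het-1A cells, with DMSO as the vehicle control. Read-outs were compared against the DMSO wells.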

In data set [2] the test system is A549. The data set is described as follows: Reduction in viability of human A549 cells after 6 hrs by fluorescence assay. In kind it is functional, cell-based. An outline of the steps: as §1
In data set [3] the test system is Caco-2. Briefly: Reduction in viability of human Caco2 cells after 6 hrs by fluorescence assay. The class given is functional, cell-based. An outline of the steps: as §1
The test system of data set [4] is ASPC1. The data set is described as follows: Reduction in viability of human AsPC1 cells after 6 hrs by fluorescence assay. In kind it is functional, cell-based. Summed up:
as §1

The subject of data set [5] is PC-3. The data set is described as follows: Reduction in viability of human PC3 cells after 6 hrs by fluorescence assay. In kind it is functional, cell-based. Summed up:
as §1

The test system of data set [6] is A549. The data set is described as follows: Induction of apoptosis in human A549 cells assessed as increase in caspase 3/7 activity after 6 hrs by caspase glo 3/7 assay. The class given is functional, cell-based. An outline of the steps:
as §1

Data set [7] relates to Caco-2. Briefly: Induction of apoptosis in human Caco2 cells assessed as increase in caspase 3/7 activity after 6 hrs by caspase glo 3/7 assay. The class given is functional, cell-based. An outline of the steps: as §1
The test system of data set [8] is ASPC1. Briefly: Induction of apoptosis in human AsPC1 cells assessed as increase in caspase 3/7 activity after 6 hrs by caspase glo 3/7 assay. In kind it is functional, cell-based. An outline of the steps:
as §1

Data set [9] deals with PC-3. Briefly: Induction of apoptosis in human PC3 cells assessed as increase in caspase 3/7 activity after 6 hrs by caspase glo 3/7 assay. In kind it is functional, cell-based. Summed up: as §1
Data set [10] has as its system HET-1A. The data set is described as follows: Induction of apoptosis in human HET-1A cells assessed as increase in caspase 3/7 activity after 6 hrs by caspase glo 3/7 assay. In kind it is cell-based. An outline of the steps:
as §1

In data set [11] the test system is HET-1A. Briefly: Cytotoxicity against human HET-1A cells after 6 hrs by fluorescence assay. The class given is cell-based. An outline of the steps:
as §1

For data set [12], the system named is A549. The data set is described as follows: Cytotoxicity against human A549 cells after 6 hrs by fluorescence assay. The class given is functional, cell-based. Summed up: as §1
Data set [13] relates to Caco-2. Briefly: Cytotoxicity against human Caco2 cells after 6 hrs by fluorescence assay. The class given is functional, cell-based. An outline of the steps:
as §1

Data set [14] has as its system ASPC1. Briefly: Cytotoxicity against human AsPC1 cells after 6 hrs by fluorescence assay. In kind it is functional, cell-based. An outline of the steps:
as §1

Data set [15] concerns PC-3. The data set is described as follows: Cytotoxicity against human PC3 cells after 6 hrs by fluorescence assay. In kind it is functional, cell-based. An outline of the steps:
as §1

For `CN1[C@@H]2CCC[C@H]1CC(NC(=O)c1nn(C)c3ccccc13)C2` (stereo partly specified), the Activity result with HET-1A [1] is given as “Toxic”. The result in the data set on A549 [2], in the data set on Caco-2 [3], with ASPC1 [4] and in the data set on PC-3 [5] was inactive.
Consider `CC(=O)Oc1ccccc1C(=O)Nc1ncc([N+](=O)[O-])s1`, for which the result with A549 [6], in the data set on Caco-2 [7], with ASPC1 [8] and in the data set on PC-3 [9] was inactive.
As for `CC[C@H]1OC(=O)[C@H](C)[C@@H](O[C@H]2C[C@@](C)(OC)[C@@H](O)[C@H](C)O2)[C@H](C)[C@@H](O[C@@H]2O[C@H](C)C[C@H](N(C)C)[C@H]2O)[C@](C)(O)C[C@@H](C)[C@@H]2N[C@@H](COCCOC)O[C@H]([C@H]2C)[C@]1(C)O` [DIRITHROMYCIN], the Activity result in the data set with HET-1A [1] is listed as “Toxic”. The result with A549 [2], with Caco-2 [3], with ASPC1 [4] and in the data set with PC-3 [5] was inactive.
Take `COC(=O)C1=C(C)NC(C)=C(C(=O)OCCN(C)Cc2ccccc2)C1c1cccc([N+](=O)[O-])c1` (stereo unspecified) [NICARDIPINE]: the Activity entry in the data set on HET-1A [1], in the data set on A549 [2], in the data set with Caco-2 [3], in the data set on ASPC1 [4], with PC-3 [5] and with HET-1A [10] was “Dose-dependent effect” in each case. In addition, the Activity entry in the data set with Caco-2 [7], with PC-3 [9], with HET-1A [11], with A549 [12], in the data set on Caco-2 [13] and with ASPC1 [14] was “Dose-dependent effect” in each case. Besides, the Activity result in the data set with PC-3 [15] was “Dose-dependent effect”.
Regarding `O=C(Nc1ccc([N+](=O)[O-])cc1Cl)c1cc(Cl)ccc1O` [NICLOSAMIDE], the Activity entry with HET-1A [1], in the data set with A549 [2], in the data set on Caco-2 [3], in the data set on ASPC1 [4], in the data set with PC-3 [5] and in the data set on PC-3 [9] was “Dose-dependent effect” in each case. In addition, the outcome in the data set with A549 [6], with Caco-2 [7] and with ASPC1 [8] was Active.
On to `OC1(c2ccc(Cl)c(C(F)(F)F)c2)CCN(CCCC(c2ccc(F)cc2)c2ccc(F)cc2)CC1` [PENFLURIDOL], for which the Activity entry with HET-1A [1], in the data set on A549 [2], in the data set on Caco-2 [3], with ASPC1 [4], in the data set on PC-3 [5] and in the data set with HET-1A [10] was “Dose-dependent effect” throughout. Also, the Activity entry with A549 [6], in the data set on Caco-2 [7], in the data set on PC-3 [9], in the data set with HET-1A [11], with A549 [12] and in the data set with Caco-2 [13] was “Dose-dependent effect” throughout. Besides, the Activity result with ASPC1 [14] and in the data set on PC-3 [15] was “Dose-dependent effect” in each case. The outcome in the data set on ASPC1 [8] was Active.
For `CN(C)CCCN1c2ccccc2Sc2ccccc21` [PROMAZINE], the Activity entry with HET-1A [1], with A549 [2], in the data set with Caco-2 [3], with ASPC1 [4], with PC-3 [5] and in the data set with HET-1A [10] was “Dose-dependent effect” throughout. The Activity result in the data set with A549 [6], in the data set on Caco-2 [7], in the data set on PC-3 [9], in the data set with HET-1A [11], with A549 [12] and with Caco-2 [13] was “Dose-dependent effect” in each case. Moreover, the Activity entry with ASPC1 [14] and in the data set with PC-3 [15] was “Dose-dependent effect” in each case. The outcome with ASPC1 [8] was Active.
